High-throughput results deposited in PubChem BioAssay by Johns Hopkins Ion Channel Center.
KCNQ1 block = blocks the human KCNQ1 potassium channel | CHO-K1 KCNQ1, FluxOR thallium flux fluorescence; active compounds read high | B-score at 10 µM | hit rate 1.3% among 310,000;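 active = compounds whose thallium flux B-score, printed positive for inhibition, exceeds three library SD while starting fluorescence stays within three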;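 also: channel opened by potassium depolarization with thallium stimulus after 20 min compound exposure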
KCNQ1 act = potentiates or activates the human KCNQ1 potassium channel; CHO-K1 KCNQ1, thallium flux FluxOR fluorescence; active compounds read high; B-score at 10 µM; hit rate 0.35% among 310,000; AID 2648;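 active = fluorescence ratio B-score, a plate-corrected score, at least three library SD, with initial intensity B-score within 5 SD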
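assay system = KCNQ1-transfected CHO-K1 cells | medium = assay buffer with matched DMSO | probe or stimulus = depolarizing K+/Tl+ stimulus, K2SO4 and Tl2SO4 each 12.5 mM in 5x stock | dosing = single dose | incubation = dye 90 min, compound 20 min, room temperature | detection = kinetic FluxOR fluorescence, 10 s baseline plus 110 s post-stimulus | evaluation = ratio B score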
hERG protect = shields human hERG channel from block by proarrhythmic agents; Q12809; CHO-hERG, FluxOR thallium flux, dofetilide IC70 present; activation (rescue from dofetilide block), less the hit threshold, % at 10 µM; hit rate 0.51% among 310,000; AID 1511;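 active = activation above the mean of controls blocked by dofetilide plus 5 SD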;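 also: thallium influx through hERG after potassium depolarization seen as dye fluorescence rise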
KCNK9 inh = blocks the human KCNK9 two-pore domain potassium channel; HEK293 KCNK9, FluxOR thallium flux fluorescence; active compounds read low; B-score at 10 µM; hit rate 1.2% among 310,000;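 active = ratio B-score over 3 SD below the library mean, with starting fluorescence within 5 SD of its mean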;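 also: negative B-score means less thallium flux so channel inhibition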
KCNK3 inh = human KCNK3 channel inhibition, primary screen; CHO-KCNK3 thallium flux, FluxOR fluorescence; active compounds read low; O14649; AID 602410; B-score at 10 µM; hit rate 0.84% among 340,000;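 active = B-score under library mean minus 4 SD, starting fluorescence ratio at most library mean plus 5 SD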;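 also: more negative B-score means stronger inhibition of thallium flux through KCNK3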
KCNK9 inh conf = confirmation of human KCNK9 potassium channel inhibitors | shares compounds with KCNK9 inh | inhibition, % at 10 µM | hit rate 43% among 4,900 | AID 492992 | HEK293 KCNK9 cells, FluxOR thallium flux fluorescence;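 active = thallium signal inhibited by more than 5 SD of the compound-free buffer control wells, on both duplicate plates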
Kir21 sel = tests whether KCNK9 modulators also affect mouse Kir2.1; shares compounds with KCNK9 inh; Kir2.1 cells, FluxOR thallium flux fluorescence; inhibition, % at 10 µM; hit rate 4% among 4,900; AID 492993;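 active = thallium signal drop more than 5 SD beyond the mean of the no-compound control wells, seen in both duplicate plates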;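 also: signal is fluorescence rise after thallium addition divided by baseline fluorescence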
Target sequence (P35561 whole entry, looked up): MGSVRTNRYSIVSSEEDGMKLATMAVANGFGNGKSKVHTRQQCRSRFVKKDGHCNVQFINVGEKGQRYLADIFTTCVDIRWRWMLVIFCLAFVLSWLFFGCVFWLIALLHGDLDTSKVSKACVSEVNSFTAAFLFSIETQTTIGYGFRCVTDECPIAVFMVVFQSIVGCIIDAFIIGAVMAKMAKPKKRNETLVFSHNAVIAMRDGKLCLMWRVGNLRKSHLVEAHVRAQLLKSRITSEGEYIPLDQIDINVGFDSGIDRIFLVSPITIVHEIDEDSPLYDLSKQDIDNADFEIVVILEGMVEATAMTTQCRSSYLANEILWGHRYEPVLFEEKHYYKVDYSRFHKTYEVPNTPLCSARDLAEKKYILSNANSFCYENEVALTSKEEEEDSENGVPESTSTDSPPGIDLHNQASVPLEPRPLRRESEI
KCNK9 uninduced = second check of KCNK9 modulator effects in non-induced HEK293 cells. hit rate 40% among 4,900. FluxOR thallium flux. AID 492997. shares compounds with KCNK9 inh. inhibition, % at 10 µM;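 active = thallium signal drop beyond 5 SD of the untreated control mean, on both duplicate plates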
Of the large screens only hits and unclear results are named; the others gave an inactive call (follow-up assays come after a bar, where shown). The list is not random: actives were taken first. Their share in the collection is about 3.1%.

COc1ccccc1NC(=O)CN1C(=O)COc2ccc(S(=O)(=O)N3CCCCCC3)cc21	none
Cc1ccc2cc(C)c(N3CCN(c4ccccn4)CC3)nc2c1	none | KCNK9 inh conf inactive | Kir21 sel inactive | KCNK9 uninduced 26%
O=C(O)C1CC(=O)N(CCc2ccc(F)cc2)C1 (stereo unspecified)	none
O=S(=O)(c1ccccc1)N1CCN(C/C=C/c2ccccc2)CC1	none | KCNK9 inh conf inactive | Kir21 sel inactive | KCNK9 uninduced inactive
Cc1ccc(-c2cc(-c3n[nH]c(=S)o3)c3ccccc3n2)cc1	KCNQ1 act 15, hERG protect 12 | KCNK9 inh conf inactive | Kir21 sel inactive | KCNK9 uninduced inactive
Fc1ccccc1N1CC(c2ccccc2)C(c2cccs2)=N1 (stereo unspecified)	KCNK9 inh -8.6 | KCNK9 inh conf 34% | Kir21 sel inactive | KCNK9 uninduced 43%
CC(C)c1cc(NC(=O)c2ccccc2)cc(C(C)C)c1O	none
CN(CC(=O)NC(=O)NCc1ccccc1)Cc1ccc(Cl)cc1	none | KCNK9 inh conf inactive | Kir21 sel inactive | KCNK9 uninduced inactive
COc1ccccc1C(=O)NCCC(=O)N1CCCCC1	none
O=C(Cn1c(=O)oc2ccccc21)Nc1ccc(Cl)cc1Cl	none
Cc1ccc(C2NC(c3ccc(C)cc3)C(C)C(=NO)C2C)cc1 (stereo unspecified)	none | KCNK9 inh conf inactive | Kir21 sel inactive | KCNK9 uninduced inactive
CC(C)(C)c1ccc(/C=N/NC(=S)NC2CCCCC2)cc1	none | KCNK9 inh conf inactive | Kir21 sel inactive | KCNK9 uninduced inactive
COc1ccc(NC2(c3ccccc3)OC(=O)c3ccccc32)cc1 (stereo unspecified)	none
CCCCN(C(=O)c1ccccc1OCc1ccc(F)cc1)c1c(N)n(CC(C)C)c(=O)[nH]c1=O	none
COc1ccc(-n2nnnc2/C=C/Nc2cc(C(F)(F)F)ccc2OC)cc1	KCNK9 inh -12 | KCNK9 inh conf 34% | Kir21 sel inactive | KCNK9 uninduced 43%
Cc1cccc(OCCn2c(-c3ccco3)nc3ccccc32)c1	KCNK9 inh -10 | KCNK9 inh conf 30% | Kir21 sel inactive | KCNK9 uninduced 34%
O=c1c2ccccc2c(-c2ccccc2)nn1Cc1c(Cl)cccc1Cl	KCNK9 inh -10 | KCNK9 inh conf 33% | Kir21 sel inactive | KCNK9 uninduced 36%
NC(N)=Nc1nc(-c2ccccc2)c2ccccc2n1	KCNK9 inh -9.6 | KCNK9 inh conf 27% | Kir21 sel inactive | KCNK9 uninduced inactive
O=C(Nc1ccccc1)c1nc[nH]c1C(=O)N1CCN(c2ccccc2)CC1	none (no result: KCNQ1 block, KCNQ1 act, hERG protect, KCNK9 inh)
COc1ccccc1N1CCN(C(=O)c2ccc(N(C)S(=O)(=O)c3ccccc3)cc2)CC1	none
COc1ccccc1C1CCN(Cc2cccc3ccccc23)CC1	none | KCNK9 inh conf inactive | Kir21 sel inactive | KCNK9 uninduced 27%
CS(=O)(=O)N1CCn2c1nc1ccccc12	none
Cc1ccc(Nc2nc3ccccc3nc2-n2nc(C)cc2C)cc1	KCNK9 inh -9.8 | KCNK9 inh conf 57% | Kir21 sel inactive | KCNK9 uninduced 32%
COC(=O)CCC(=O)N1CCCC(C(=O)c2ccc(Cl)cc2C)C1 (stereo unspecified)	none
Cc1cc2c(=O)n(Cc3ccco3)c(SCC(=O)N3CCCc4ccccc43)nc2s1	none | KCNK9 inh conf inactive | Kir21 sel inactive | KCNK9 uninduced inactive
CC(=O)c1ccc(OC(=O)c2ccc(Br)o2)cc1	none
O=C(NC1CCSc2ccccc21)c1ccccc1Br (stereo unspecified)	none
Cc1ccc(CN(C)C(=O)c2cc(COc3cccc(C(F)(F)F)c3)on2)o1	none | KCNK9 inh conf inactive | Kir21 sel inactive | KCNK9 uninduced 32%
CCOc1cc(N2CCOCC2)c(OCC)cc1NC(=O)CN1C(=O)C2C3C=CC(C3)C2C1=O (stereo unspecified)	none
COc1cc2ccc(=O)oc2c(CC=C(C)C)c1OC	none
CCOC(=O)[C@@H]1[C@H]2COc3ccccc3[C@H]2N2C(=O)N(c3ccc(C(F)(F)F)cc3)C(=O)[C@]12C	KCNK9 inh -8.6 | KCNK9 inh conf 52% | Kir21 sel inactive | KCNK9 uninduced 34%
CCn1cnc2c1c(=O)n(CC(=O)NCC(F)(F)F)c(=O)n2Cc1ccccc1	none
Cc1ccccc1COC(=O)CNC(=O)c1sc2ccccc2c1Cl	none | KCNK9 inh conf inactive | Kir21 sel inactive | KCNK9 uninduced inactive
COc1ccccc1-c1ccc(SCc2ccc([N+](=O)[O-])cc2)nn1	none
N#CC1=C(N)SC(N)=C(C#N)C1c1c(Cl)cccc1Cl	none
COCCN(CC(=O)Nc1cccc(C)c1C)C(=O)Cn1c(=O)cnc2ccccc21	none (no result: KCNQ1 block, KCNQ1 act, hERG protect, KCNK9 inh)
Cc1sc2nc(CSc3ccccc3)nc(N3CCOCC3)c2c1C	none | KCNK9 inh conf inactive | Kir21 sel inactive | KCNK9 uninduced 32%
CN1c2ccccc2C(C)(C)[C@]12C=Cc1cc(O)ccc1O2	KCNQ1 block 13 | KCNK9 inh conf inactive | Kir21 sel 33.0% | KCNK9 uninduced inactive
CC(=O)c1ccc(C(=O)N2CCCC(C(=O)c3cc(F)ccc3F)C2)s1 (stereo unspecified)	none
O=C(Nc1ccc(Cl)cc1C(=O)Nc1ccc(Br)cn1)c1ccco1	KCNK9 inh -12 | KCNK9 inh conf 53% | Kir21 sel inactive | KCNK9 uninduced inactive
CCCCOc1ccccc1NC(=O)c1scc2c1OCCO2	KCNK9 inh -11.7 | KCNK9 inh conf 47.5% | Kir21 sel inactive | KCNK9 uninduced 36.0%
C=CCc1cccc(/C=N/NC(=O)C(=O)Nc2ccc(C)cc2)c1O	none
N#CC1=C(N)NC(SCc2ccccc2)=C(C#N)C12CCCCC2	none
O=C(c1ccccc1)c1nn(-c2ccccc2)c2nnc(Cc3ccccc3)c(=O)n12	none | KCNK9 inh conf inactive | Kir21 sel inactive | KCNK9 uninduced inactive
CCn1cc(CCCC(=O)NCc2cccc(OC)c2)c2ccccc21	none | KCNK9 inh conf inactive | Kir21 sel inactive | KCNK9 uninduced inactive
O=C(c1sc2ccccc2c1Cl)N(Cc1ccccc1)C1CCS(=O)(=O)C1 (stereo unspecified)	none
Cc1cccc(-c2ncc(CN3CCN(CC(C)C)C(CCO)C3)cn2)c1 (stereo unspecified)	none | KCNK9 inh conf inactive | Kir21 sel inactive | KCNK9 uninduced inactive
CC(=O)c1ccc(C(=O)N2CCCC(C(=O)c3ccc(Cl)cc3)C2)s1 (stereo unspecified)	none | KCNK9 inh conf inactive | Kir21 sel inactive | KCNK9 uninduced inactive
